The structures appear in SMILES notation.

As usually defined, the AUC(0-inf) is the area under the concentration-time curve extrapolated to infinity. In general, AUC(0-t) refers to exposure summed from dosing to a finite time, without extrapolation to infinity. Usually MRT inf stands for a mean duration of stay, worked out from the concentration-time curve. For orientation: half-life means how long it takes for the measured level to halve. For orientation: bioavailability means dose-corrected exposure relative to a reference, in per cent. Read a low bioavailability as little systemic uptake. A word on the Cmax: it is the peak of the concentration-time curve. What is called Tmax is the time at which the peak concentration occurs. As a reminder, the CLint scaled is the rate of metabolic loss divided by the concentration. Low readings indicate greater metabolic stability, high ones faster metabolism.

Data set [1] is described as follows: Pharmacokinetics after p.o. and i.v. administration. It counts as in vivo. The settings on record: mouse.
Data set [2] can be described thus: Liver microsomes metabolic stability, mouse. Type of data set: in vitro ADME. The gist of the method:
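Mouse liver microsomes at 0.5 mg/mL final protein in K/Mg buffer. Test compound went from a 10 mM stock in ACN into a 1.5 µM spiking solution containing 0.75 mg/mL microsomes. After 5 min pre-incubation at 37 °C, reactions were started with 6 mM NADPH stock. They were quenched with ACN containing internal standard at 0, 5, 15, 30 and 45 min, then shaken and centrifuged.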
On the technique in general: Microsomes from liver hold many membrane-bound enzymes, among them those of drug oxidation.

Data set [3] is described as follows: Liver microsomes metabolic stability, human. Type of data set: in vitro ADME.
For the next data set, the system named is SARS-CoV-2. The experiment in a line: Antiviral activity in Vero E6 cells. The settings on record: for antiviral activity relative to nirmatrelvir: EC50 against SARS-CoV-2 compared with nirmatrelvir. It counts as cell-based.

In the case of `CC(C)(C)[C@H](NC(=O)C(F)(F)F)C(=O)N1C[C@@H]2CCC[C@@H]2[C@H]1C(=O)N[C@H](C#N)C[C@@H]1CCNC1=O` [1a, (1S,3aR,6aS)-N-((S)-1-cyano-2-((S)-2-oxopyrrolidin-3-yl)ethyl)-2-((S)-3,3-dimethyl-2-(2,2,2-trifluoroacetamido)butanoyl)octahydrocyclopenta[c]pyrrole-1-carboxamide], in data set [1] (male, plasma, iv, 10 mg/kg), the total exposure AUC(0-inf) was found to be 2670 ng·h/mL, the AUC(0-t) was determined as 2670 ng·h/mL, the MRT inf was 14.4 min and the clearance was found to be 69.3 mL/min/kg. Further, in data set [1] (male, plasma, iv, 10 mg/kg), the half-life was 66 min. The bioavailability in data set [1] (male, plasma, oral, 20 mg/kg) was 22.8%. Besides, in data set [1] (male, plasma, po, 20 mg/kg), the AUC(0-inf) is 1220 ng·h/mL, the exposure AUC(0-t) was found to be 1220 ng·h/mL, the Cmax is 1310 ng/mL and the mean residence time MRT inf was 52.8 min. For the same compound, in data set [1] (male, plasma, po, 20 mg/kg), the time of peak concentration (Tmax) was 25.2 min and the half-life is 60 min. This compound also yielded a Vss_obs in data set [1] (i.v. (10 mg/kg)) of 1.011 L/kg. Also, in data set [2], the intrinsic metabolic clearance (CLint scaled) at 1 µM is 368 mL/min/kg, the half-life at 1 µM came to 14.8 min and the “metabolic stability (in words)” value is “susceptible to metabolic effects”. Further, in data set [3], the CLint scaled at 1 µM came out at 22 mL/min/kg, the half-life at 1 µM was 78.9 min and the “metabolic stability (in words)” value is listed as “moderate metabolic stability”. Moreover, the RNA copy inhibition% in the data set on SARS-CoV-2 (1 μM compound, preliminary screening) amounted to 70%. Also, the “antiviral activity relative to nirmatrelvir” value in the data set on SARS-CoV-2 amounted to 2 fold.

In data set [1] (male, plasma, iv, 10 mg/kg), `CC(C)(C)[C@H](NS(=O)(=O)C(F)(F)F)C(=O)N1C[C@H]2[C@@H]([C@H]1C(=O)N[C@H](C#N)C[C@@H]1CCNC1=O)C2(C)C` [2b, (1R,2S,5S)-N-((S)-1-cyano-2-((S)-2-oxopyrrolidin-3-yl)ethyl)-3-((S)-3,3-dimethyl-2-((trifluoromethyl)sulfonamido)butanoyl)-6,6-dimethyl-3-azabicyclo[3.1.0]hexane-2-carboxamide] came in with a clearance of 41 mL/min/kg. For the same compound, in data set [2], the CLint scaled at 0.75 h, 1 µM was determined as 55.8 mL/min/kg and the “metabolic stability (in words)” value is reported as “moderate metabolic stability”. Moreover, in data set [3], the CLint scaled at 0.75 h, 1 µM is 2.67 mL/min/kg and the “metabolic stability (in words)” value is recorded as “stable”. For the same compound, the “antiviral activity relative to nirmatrelvir” value with SARS-CoV-2 is 4 fold.

In turn, `CC(C)(C)[C@H](NC(=O)C(F)(F)F)C(=O)N1C[C@H]2[C@@H]([C@H]1C(=O)N[C@H](C#N)C[C@@H]1CCNC1=O)C2(C)C` [Nirmatrelvir, reference compound] registered a clearance in data set [1] (male, plasma, iv, 10 mg/kg) of 50.1 mL/min/kg. Also, the intrinsic metabolic clearance (CLint scaled) at 0.75 h, 1 µM in data set [2] worked out at 1180 mL/min/kg.

For the origin of these results see PMC10166615 (Bioorganic & Medicinal Chemistry, 2023).
